Results on nine compounds are retold here after ChEMBL document CHEMBL1156036, “A class of novel N-(3S-1,2,3,4-tetrahydroisoquinoline-3-carbonyl)-L-amino acid derivatives: their synthesis, anti-thrombotic activity evaluation, and 3D QSAR analysis” (Eur J Med Chem, 2009).

Square brackets hold non-standard residues; d marks the D form. Peptide text beside a SMILES is read from it. Tic = O=C(O)[C@@H]1Cc2ccccc2CN1

Usually IC50 stands for the midpoint of a concentration-inhibition curve.

What all share (type): functional
The nature of assay [1]: Antiplatelet aggregatory activity in pig […] assessed as inhibition of arachidonic acid-induced platelet aggregation. Particulars: Sus scrofa. The method in brief: (§1)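 Pig blood spun 1000g 10 min for platelet-rich plasma, then 1500g 10 min for platelet-poor plasma; platelets adjusted to 2×10^8/ml with autologous PPP. Test agent in NS (final 100 to 0.001 μM) added to 0.5 ml plasma, then inducer in NS: PAF 0.1 μM, ADP 10 μM, AA 350 μM or thrombin 0.1 U/ml (final). Optical aggregometry, 37 °C, 5 min, six tubes.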

Assay [2] deals with Rattus norvegicus. Description: Antithrombotic activity in Wistar rat assessed as reduction of wet thrombus weight at 15 umol/kg, po after 15 mins.
The test system of assay [3] is Rattus norvegicus. Description: Antithrombotic activity in Wistar rat assessed as reduction of wet thrombus weight at 15 umol/kg, iv after 15 mins. The method in brief:
(§2)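 Male Wistar rats, 250-300 g, given agent dissolved in NS (kept on ice) intravenously; Aspirin 15 μmol/kg as reference, NS as vehicle. Pentobarbital sodium 80.0 mg/kg i.p. Arteriovenous shunt from right carotid artery to left jugular vein via polyethylene tube containing a thread; blood flowed 15 min; wet thrombus weighed, n = 12, mean ± SD.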

The nature of assay [4]: Antiplatelet aggregatory activity in pig […] assessed as inhibition of thrombin-induced platelet aggregation. Particulars: Sus scrofa. The procedure, abridged: as §1
The nature of assay [5]: Antiplatelet aggregatory activity in pig […] assessed as inhibition of platelet-activating factor-induced platelet aggregation. Particulars: Sus scrofa. The procedure, abridged: as §1
Assay [6] in a line: Antiplatelet aggregatory activity in pig […] assessed as inhibition of ADP-induced platelet aggregation. Particulars: Sus scrofa. The procedure, abridged:
as §1

For assay [7], the species on record is Rattus norvegicus. Description: Ratio of compound antithrombotic potency to aspirin antithrombotic potency in Wistar rat assessed as reduction of wet thrombus weight.
In assay [8] the test system is Rattus norvegicus. Description: Antithrombotic activity in Wistar rat assessed as reduction of wet thrombus weight at 5 umol/kg, iv after 15 mins. The method in brief: as §2
Assay [9] relates to Rattus norvegicus. Put plainly: Antithrombotic activity in Wistar rat assessed as reduction of wet thrombus weight at 5 umol/kg, po after 15 mins. The procedure, abridged: (§3)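 Oral dosing of male Wistar rats at 5, 1 or 0.2 μmol/kg in NS, or NS (0.6 ml) alone. Pentobarbital sodium 80.0 mg/kg ip; 30 min later vessels exposed. Weighed 6-cm thread in heparin-filled (50 IU/ml in NS) polyethylene tube linking carotid artery to jugular vein; 15 min flow; wet thrombus weight recorded, n = 12.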

Assay [10] relates to Rattus norvegicus. Description: Antithrombotic activity in Wistar rat assessed as reduction of wet thrombus weight at 1 umol/kg, po after 15 mins. The method in brief:
as §3

The subject of assay [11] is Rattus norvegicus. Put plainly: Antithrombotic activity in Wistar rat assessed as reduction of wet thrombus weight at 0.2 umol/kg, po after 15 mins. The method in brief: as §3

Regarding `O=C(O)[C@@H]1Cc2ccccc2CN1`, the IC50 came to 452 nM in assay [1], 881 nM in [4], 960 nM in [5] and 552 nM in [6]. The Activity in assay [2] was found to be 23.88 mg; in assay [3], 21.52 mg.
On to `O=C(O)C[C@H](NC(=O)[C@@H]1Cc2ccccc2CN1)C(=O)O` (H-[Tic]-Asp-OH), for which the IC50 in assay [1] is 391 nM; in assay [4], 157 nM; in assay [5] it was 633 nM; in assay [6], 329 nM. In addition, the Ratio in [7] was above 30. Besides, the Activity in [8] came out at 21.67 mg.
In the case of `N=C(N)NCCC[C@H](NC(=O)[C@@H]1Cc2ccccc2CN1)C(=O)O` (H-[Tic]-Arg-OH), the half-maximal inhibitory concentration (IC50) in assay [1] came to 361 nM; in [4], 496 nM; in assay [5], 1340 nM; in [6], 124 nM. In addition, the Ratio in assay [7] is above 30. In addition, the Activity is listed as 19.01 mg in assay [9], 24.38 mg in assay [10], 29.11 mg in assay [11] and 18.73 mg in assay [8].
With `O=C(O)[C@@H]1CCCN1C(=O)[C@@H]1Cc2ccccc2CN1` (H-[Tic]-Pro-OH), the IC50 is 103 nM in [1], 185 nM in assay [4], 1400 nM in [5] and 364 nM in assay [6]. In addition, the Ratio in assay [7] was above 30. Besides, in assay [8], the Activity turned out to be 20.25 mg.
Regarding `CC(=O)Oc1ccccc1C(=O)O` [ASPIRIN], the Activity in assay [3] worked out at 27.6 mg.
Consider `O=C(O)[C@H](Cc1ccccc1)NC(=O)[C@@H]1Cc2ccccc2CN1` (H-[Tic]-Phe-OH), for which the IC50 in assay [1] is 553 nM; in [4], 336 nM; in [5], 218 nM; in assay [6], 188 nM. Further, the Ratio in assay [7] is recorded as above 30. In assay [8], the Activity was 19.11 mg.
Consider `O=C(O)[C@H](Cc1ccc(O)cc1)NC(=O)[C@@H]1Cc2ccccc2CN1` (H-[Tic]-Tyr-OH), for which the IC50 in [1] came out at 390 nM; in assay [4], 970 nM; in assay [5], 1150 nM; in [6], 481 nM. For the same compound, the Ratio in assay [7] is reported as above 30. The Activity in [8] is 19.31 mg.
Turning to `O=C(O)[C@H](CO)NC(=O)[C@@H]1Cc2ccccc2CN1` (H-[Tic]-Ser-OH), the IC50 came out at 416 nM in [1], 841 nM in assay [4], 942 nM in assay [5] and 388 nM in assay [6]. Moreover, in [7], the Ratio is above 30. Moreover, the Activity in assay [8] came to 23.58 mg.
Consider `CC(C)C[C@H](NC(=O)[C@@H]1Cc2ccccc2CN1)C(=O)O` (H-[Tic]-Leu-OH), for which the IC50 in assay [1] was 290 nM; in [4], 454 nM; in assay [5], 1610 nM; in assay [6] it was 478 nM. The Ratio in assay [7] is listed as above 30. The Activity in assay [8] amounted to 20.23 mg.
